Measured values reported in ChEMBL document CHEMBL2380298, “Synthesis and antimicrobial activity of novel amphiphilic aromatic amino alcohols” (2013).
Converted amounts (≈) assume the structure as drawn.

Key:
Type in all cases: functional
Staphylococcus aureus [1] = assay: Bactericidal activity against methicillin-resistant Staphylococcus aureus clinical isolate 257 after 24 hrs; settings: isolate 257, 24 h
Procedure, shortened: (§1)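 Bactericidal concentration: 0.1 ml from wells at the MIC dilution and the dilutions on either side was streaked onto tryptic soy agar and incubated 24 h. It was taken as the lowest drug concentration giving no growth (100% killing).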

Staphylococcus aureus [2] = assay: Bactericidal activity against Staphylococcus aureus ATCC 29213 after 24 hrs; settings: ATCC 29213, 24 h; procedure, shortened: as §1
Staphylococcus aureus [3] = assay: Antimicrobial activity against methicillin-resistant Staphylococcus aureus clinical isolate 205 by broth dilution method
Staphylococcus aureus [4] = assay: Antimicrobial activity against methicillin-resistant Staphylococcus aureus clinical isolate 235 by broth dilution method
Pseudomonas aeruginosa = assay: Antimicrobial activity against Pseudomonas aeruginosa ATCC 27853 by broth dilution method
Candida albicans = assay: Antimicrobial activity against Candida albicans ATCC 22019 by broth dilution method
Staphylococcus aureus [5] = assay: Bactericidal activity against methicillin-resistant Staphylococcus aureus clinical isolate 255 after 24 hrs; settings: isolate 255, 24 h; procedure, shortened: as §1
Staphylococcus aureus [6] = assay: Bactericidal activity against methicillin-resistant Staphylococcus aureus clinical isolate 235 after 24 hrs; settings: isolate 235, 24 h; procedure, shortened: as §1
Staphylococcus aureus [7] = assay: Antimicrobial activity against methicillin-resistant Staphylococcus aureus clinical isolate 225 by broth dilution method
Staphylococcus aureus [8] = assay: Bactericidal activity against methicillin-resistant Staphylococcus aureus clinical isolate 231 after 24 hrs; settings: isolate 231, 24 h; procedure, shortened: as §1
Staphylococcus aureus [9] = assay: Bactericidal activity against methicillin-resistant Staphylococcus aureus clinical isolate 238 after 24 hrs; settings: isolate 238, 24 h; procedure, shortened: as §1
Staphylococcus aureus [10] = assay: Bactericidal activity against methicillin-resistant Staphylococcus aureus clinical isolate 259 after 24 hrs; settings: isolate 259, 24 h; procedure, shortened: as §1
Staphylococcus aureus [11] = assay: Antimicrobial activity against Staphylococcus aureus ATCC 29213 by broth dilution method; settings: for MIC: Staphylococcus aureus, ATCC 29213
Candida tropicalis = assay: Antimicrobial activity against Candida tropicalis ATCC 750 by broth dilution method
Staphylococcus aureus [12] = assay: Antimicrobial activity against methicillin-resistant Staphylococcus aureus clinical isolate 227 by broth dilution method
Staphylococcus aureus [13] = assay: Antimicrobial activity against methicillin-resistant Staphylococcus aureus clinical isolate 231 by broth dilution method
Staphylococcus aureus [14] = assay: Antimicrobial activity against methicillin-resistant Staphylococcus aureus clinical isolate 260 by broth dilution method
Staphylococcus aureus [15] = assay: Antimicrobial activity against methicillin-resistant Staphylococcus aureus clinical isolate 255 by broth dilution method
Staphylococcus aureus [16] = assay: Antimicrobial activity against methicillin-resistant Staphylococcus aureus clinical isolate 232 by broth dilution method
Staphylococcus aureus [17] = assay: Antimicrobial activity against methicillin-resistant Staphylococcus aureus clinical isolate 212 by broth dilution method
Staphylococcus aureus [18] = assay: Antimicrobial activity against methicillin-resistant Staphylococcus aureus clinical isolate 195 by broth dilution method
Staphylococcus aureus [19] = assay: Antimicrobial activity against methicillin-resistant Staphylococcus aureus clinical isolate by broth dilution method; settings: for MIC50 / MIC90: Staphylococcus aureus
Staphylococcus aureus [20] = assay: Antimicrobial activity against methicillin-resistant Staphylococcus aureus clinical isolate 264 by broth dilution method
Staphylococcus aureus [21] = assay: Antimicrobial activity against methicillin-resistant Staphylococcus aureus clinical isolate 176 by broth dilution method
Staphylococcus aureus [22] = assay: Antimicrobial activity against methicillin-resistant Staphylococcus aureus clinical isolate 238 by broth dilution method
Staphylococcus aureus [23] = assay: Antimicrobial activity against methicillin-resistant Staphylococcus aureus clinical isolate 236 by broth dilution method
Staphylococcus aureus [24] = assay: Antimicrobial activity against methicillin-resistant Staphylococcus aureus clinical isolate 237 by broth dilution method
[25] = test system: Staphylococcus epidermidis; assay: Antimicrobial activity against Staphylococcus epidermidis ATCC 12228 by broth dilution method; settings: for MIC: Staphylococcus epidermidis, ATCC 12228
Staphylococcus aureus [26] = assay: Bactericidal activity against methicillin-resistant Staphylococcus aureus clinical isolate 236 after 24 hrs; settings: isolate 236, 24 h; procedure, shortened: as §1
Staphylococcus aureus [27] = assay: Antimicrobial activity against methicillin-resistant Staphylococcus aureus clinical isolate 207 by broth dilution method
Staphylococcus aureus [28] = assay: Antimicrobial activity against methicillin-resistant Staphylococcus aureus clinical isolate 257 by broth dilution method
Nakaseomyces glabratus = assay: Antimicrobial activity against Candida glabrata ATCC 18804 by broth dilution method
Staphylococcus aureus [29] = assay: Bactericidal activity against methicillin-resistant Staphylococcus aureus clinical isolate 264 after 24 hrs; settings: isolate 264, 24 h; procedure, shortened: as §1
Candida parapsilosis = assay: Antimicrobial activity against Candida parapsilosis ATCC 90030 by broth dilution method; settings: Lodderomyces parapsilosis
Escherichia coli [30] = assay: Antimicrobial activity against Escherichia coli ATCC 11229 by broth dilution method; settings: for MIC: Escherichia coli, ATCC 11229
Staphylococcus aureus [31] = assay: Bactericidal activity against methicillin-resistant Staphylococcus aureus clinical isolate 232 after 24 hrs; settings: isolate 232, 24 h; procedure, shortened: as §1
Staphylococcus aureus [32] = assay: Antimicrobial activity against methicillin-resistant Staphylococcus aureus clinical isolate 215 by broth dilution method
Staphylococcus aureus [33] = assay: Antimicrobial activity against methicillin-resistant Staphylococcus aureus clinical isolate 218 by broth dilution method
Staphylococcus aureus [34] = assay: Bactericidal activity against methicillin-resistant Staphylococcus aureus clinical isolate 260 after 24 hrs; settings: isolate 260, 24 h; procedure, shortened: as §1
Staphylococcus aureus [35] = assay: Antimicrobial activity against methicillin-resistant Staphylococcus aureus clinical isolate 178 by broth dilution method
[36] = test system: Staphylococcus epidermidis; assay: Bactericidal activity against Staphylococcus epidermidis ATCC 12228 after 24 hrs; settings: ATCC 12228, 24 h
Procedure, shortened: (§2)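 MBC: after MIC determination, 0.1 ml from the MIC well and from two dilutions either side streaked on tryptic soy agar, incubated 24 h; MBC taken as lowest concentration giving no growth (100% kill).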

Staphylococcus aureus [37] = assay: Bactericidal activity against methicillin-resistant Staphylococcus aureus clinical isolate 237 after 24 hrs; settings: isolate 237, 24 h; procedure, shortened: as §1
Staphylococcus aureus [38] = assay: Antimicrobial activity against methicillin-resistant Staphylococcus aureus clinical isolate 259 by broth dilution method
Staphylococcus aureus [39] = assay: Bactericidal activity against methicillin-resistant Staphylococcus aureus clinical isolate 218 after 24 hrs; settings: isolate 218, 24 h; procedure, shortened: as §1
Escherichia coli [40] = assay: Bactericidal activity against Escherichia coli ATCC 11229 after 24 hrs; settings: ATCC 11229, 24 h; procedure, shortened: as §2
Staphylococcus aureus [41] = assay: Bactericidal activity against methicillin-resistant Staphylococcus aureus clinical isolate 225 after 24 hrs; settings: isolate 225, 24 h; procedure, shortened: as §1
Staphylococcus aureus [42] = assay: Bactericidal activity against methicillin-resistant Staphylococcus aureus clinical isolate 212 after 24 hrs; settings: isolate 212, 24 h; procedure, shortened: as §1

Structure (SMILES): CCCCCCCCCCCCCCOc1ccc(CNC(CO)(CO)CO)cc1.Cl
- MBC (Staphylococcus aureus [1]): 8 µg/mL
- MBC (Staphylococcus aureus [2]): 16 µg/mL
- MIC (Staphylococcus aureus [3]): 16 µg/mL
- MIC (Staphylococcus aureus [4]): 4 µg/mL
- MIC (Pseudomonas aeruginosa): > 256 µg/mL
- MIC (Candida albicans): 16 µg/mL
- MBC (Staphylococcus aureus [5]): 16 µg/mL
- MBC (Staphylococcus aureus [6]): 8 µg/mL
- MIC (Staphylococcus aureus [7]): > 1020 µg/mL
- MBC (Staphylococcus aureus [8]): 4 µg/mL
- MBC (Staphylococcus aureus [9]): 4 µg/mL
- MBC (Staphylococcus aureus [10]): 2 µg/mL
- MIC (Staphylococcus aureus [11]): 2 µg/mL
- MIC (Candida tropicalis): 32 µg/mL
- MIC (Staphylococcus aureus [12]): > 1020 µg/mL
- MIC (Staphylococcus aureus [13]): 2 µg/mL
- MIC (Staphylococcus aureus [14]): 2 µg/mL
- MIC (Staphylococcus aureus [15]): 8 µg/mL
- MIC (Staphylococcus aureus [16]): 8 µg/mL
- MIC (Staphylococcus aureus [17]): > 1020 µg/mL
- MIC (Staphylococcus aureus [18]): 16 µg/mL
- -logMIC (Staphylococcus aureus [19]): 5.03
- MIC50 (Staphylococcus aureus [19]): 8 µg/mL
- MIC90 (Staphylococcus aureus [19]): > 1020 µg/mL
- MIC (Staphylococcus aureus [20]): 16 µg/mL
- MIC (Staphylococcus aureus [21]): 16 µg/mL
- MIC (Staphylococcus aureus [22]): 4 µg/mL
- MIC (Staphylococcus aureus [23]): 8 µg/mL
- MIC (Staphylococcus aureus [24]): 4 µg/mL
- -logMIC [25]: 5.36
- MIC [25]: 2 µg/mL
- MBC (Staphylococcus aureus [26]): 8 µg/mL
- MIC (Staphylococcus aureus [27]): > 1020 µg/mL
- MIC (Staphylococcus aureus [28]): 2 µg/mL
- MIC (Nakaseomyces glabratus): 8 µg/mL
- MBC (Staphylococcus aureus [29]): 64 µg/mL
- MIC (Candida parapsilosis): 8 µg/mL
- MIC (Escherichia coli [30]): > 256 µg/mL
- MBC (Staphylococcus aureus [31]): 8 µg/mL
- MIC (Staphylococcus aureus [32]): > 1020 µg/mL
- MIC (Staphylococcus aureus [33]): 8 µg/mL
- MBC (Staphylococcus aureus [34]): 8 µg/mL
- MIC (Staphylococcus aureus [35]): 8 µg/mL
- MBC [36]: 512 µg/mL
- MBC (Staphylococcus aureus [37]): 4 µg/mL
- MIC (Staphylococcus aureus [38]): 2 µg/mL

Structure (SMILES): CCCCCCCCOc1ccc(CNC(CO)(CO)CO)cc1.Cl
- MBC (Staphylococcus aureus [39]): 128 µg/mL
- MBC (Escherichia coli [40]): 32 µg/mL
- MBC (Staphylococcus aureus [1]): 8 µg/mL
- MBC (Staphylococcus aureus [2]): 32 µg/mL
- MIC (Staphylococcus aureus [3]): 16 µg/mL
- MIC (Staphylococcus aureus [4]): 16 µg/mL
- MIC (Pseudomonas aeruginosa): > 256 µg/mL
- MIC (Candida albicans): 4 µg/mL
- MBC (Staphylococcus aureus [5]): 8 µg/mL
- MBC (Staphylococcus aureus [6]): 32 µg/mL
- MIC (Staphylococcus aureus [7]): 128 µg/mL
- MBC (Staphylococcus aureus [8]): 16 µg/mL
- MBC (Staphylococcus aureus [9]): 16 µg/mL
- MBC (Staphylococcus aureus [10]): 8 µg/mL
- -logMIC (Staphylococcus aureus [11]): 3.67
- MIC (Staphylococcus aureus [11]): 8 µg/mL
- MIC (Candida tropicalis): 32 µg/mL
- MIC (Staphylococcus aureus [12]): 32 µg/mL
- MIC (Staphylococcus aureus [13]): 16 µg/mL
- MIC (Staphylococcus aureus [14]): 16 µg/mL
- MIC (Staphylococcus aureus [15]): 8 µg/mL
- MIC (Staphylococcus aureus [16]): 16 µg/mL
- MIC (Staphylococcus aureus [17]): 32 µg/mL
- MIC (Staphylococcus aureus [18]): 32 µg/mL
- -logMIC (Staphylococcus aureus [19]): 4.287
- MIC50 (Staphylococcus aureus [19]): 16 µg/mL
- MIC90 (Staphylococcus aureus [19]): 64 µg/mL
- MIC (Staphylococcus aureus [20]): 8 µg/mL
- MIC (Staphylococcus aureus [21]): 32 µg/mL
- MIC (Staphylococcus aureus [22]): 16 µg/mL
- MIC (Staphylococcus aureus [23]): 16 µg/mL
- MIC (Staphylococcus aureus [24]): 16 µg/mL
- -logMIC [25]: 4.37
- MIC [25]: 16 µg/mL
- MBC (Staphylococcus aureus [26]): 32 µg/mL
- MIC (Staphylococcus aureus [27]): 64 µg/mL
- MIC (Staphylococcus aureus [28]): 8 µg/mL
- MIC (Nakaseomyces glabratus): 8 µg/mL
- MBC (Staphylococcus aureus [29]): 64 µg/mL
- MBC (Staphylococcus aureus [41]): 512 µg/mL
- MIC (Candida parapsilosis): 32 µg/mL
- -logMIC (Escherichia coli [30]): 4.06
- MIC (Escherichia coli [30]): 32 µg/mL
- MBC (Staphylococcus aureus [31]): 16 µg/mL
- MIC (Staphylococcus aureus [32]): 16 µg/mL
- MBC (Staphylococcus aureus [42]): 128 µg/mL
- MIC (Staphylococcus aureus [33]): 16 µg/mL
- MBC (Staphylococcus aureus [34]): 32 µg/mL
- MIC (Staphylococcus aureus [35]): 128 µg/mL
- MBC [36]: 128 µg/mL
- MBC (Staphylococcus aureus [37]): 16 µg/mL
- MIC (Staphylococcus aureus [38]): 8 µg/mL

Structure (SMILES): CCC(C)n1ncn(-c2ccc(N3CCN(c4ccc(OCC5COC(Cn6cncn6)(c6ccc(Cl)cc6Cl)O5)cc4)CC3)cc2)c1=O (stereo unspecified) [ITRACONAZOLE]
- MIC (Candida tropicalis): > 512 µg/mL
- MIC (Nakaseomyces glabratus): 256 µg/mL (≈ 363 µM)
- MIC (Candida parapsilosis): > 512 µg/mL
